Legend:
Cavia porcellus [1] = species: Cavia porcellus; assay: Maximum contractile response relative to that elicited by carbachol in guinea pig ileum; format: functional
Method in brief: (§1)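 Guinea pig ileum in Tyrode (pH 7.4, 0.3 mM hexamethonium), 37 °C, isotonic contractions at 1 g tension; cumulative agonist concentration–response curves, concentration raised stepwise by a factor of 2.15; maximal contraction expressed relative to the carbachol maximum. Three determinations, each in triplicate.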

Cavia porcellus [2] = species: Cavia porcellus; assay: Equilibrium dissociation constant of the compound-receptor complex was determined by its ability to antagonize carbachol-induced contractions in the ileum (spasmolytic activity); format: functional
Method in brief: (§2)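 Isolated guinea pig ileum in Tyrode solution (pH 7.4, 0.3 mM hexamethonium), 37 °C, isotonic recording at 1 g tension. Cumulative carbachol concentration–response curves (stepwise ×2.15) with at least three antagonist concentrations; dissociation constant from shifts, Schild slope checked where range allowed. Three determinations in triplicate.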

Mus musculus [3] = species: Mus musculus; assay: Antimuscarinic activity in intact mice was determined as the dose required to double the dose of oxotremorine inducing a predetermined tremor intensity; format: functional
Method in brief: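 Male Swiss–Webster mice (24–32 g) were given the compound ip at 200 μmol/kg in groups of six or more, with six untreated controls. Twenty minutes later the oxotremorine ED50 (iv) was found by the up-and-down method, with intermittent spontaneous grade 2 tremor as end point. Active compounds were tested at two more doses, and the doubling dose came from linear regression of oxotremorine ED50 against antagonist dose.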

[4] = target: Muscarinic acetylcholine receptor; assay: Compound was tested for the concentration that inhibited the specific binding of (-)-[3H]-NMS to muscarinic receptor in the rat cerebral cortex.; format: tissue-based
Method in brief: (§3)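 Rat (male Sprague–Dawley, 200–300 g) cerebral cortex homogenate, 10 mg wet tissue/mL in 50 mM Na–K phosphate pH 7.4. Incubated 30 min at 30 °C with 0.3 nM (–)-[3H]NMS plus unlabelled ligand; filtration assay. Nonspecific binding with 10 μM atropine. IC50 from one-site competition fit, corrected by Cheng–Prusoff to Ki; three experiments in triplicate.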

Mus musculus [5] = species: Mus musculus; assay: Antimuscarinic activity in intact mice was determined as the dose required to double the dose of oxotremorine inducing a predetermined tremor intensity.; format: functional
Method in brief: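 Male Swiss–Webster mice (24–32 g), groups of six or more; antagonist given ip 200 μmol/kg, untreated controls. After 20 min, oxotremorine ED50 (iv) estimated by up-and-down method, end point intermittent spontaneous grade 2 tremor. Active compounds tested at two further doses; oxotremorine ED50 plotted against antagonist dose, dose doubling it found by linear regression.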

[6] = target: Muscarinic acetylcholine receptor; assay: Compound was tested for the concentration that inhibited the specific binding of (-)-[3H]-NMS to muscarinic acetylcholine receptor in the rat cerebral cortex.; format: tissue-based; method in brief: as §3
Cavia porcellus [7] = species: Cavia porcellus; assay: In vitro effective concentration required to elicit half-maximal contractile response in guinea pig ileum.
Cavia porcellus [8] = species: Cavia porcellus; assay: Maximum contractile response relative to that elicited by carbachol.; format: functional; method in brief: as §1
Cavia porcellus [9] = species: Cavia porcellus; assay: Dissociation constant of the compound-receptor complex.; format: functional
Method in brief: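 Guinea pig ileum in Tyrode solution (pH 7.4) with 0.3 mM hexamethonium at 37 °C, contractions recorded isotonically at 1 g tension. Cumulative carbachol concentration–response curves were built in steps of a factor of 2.15, in the presence of at least three antagonist concentrations. Antagonism was analysed by Schild plots.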

Cavia porcellus [10] = species: Cavia porcellus; assay: Equilibrium dissociation constant of the compound-receptor complex was determined by its ability to antagonize carbachol-induced contractions in the ileum (spasmolytic activity).; format: functional; method in brief: as §2
[11] = target: Muscarinic acetylcholine receptor; assay: Compound was tested for the concentration that inhibited the specific binding of (-)-[3H]-NMS to muscarinic receptor in the rat cerebral cortex; format: tissue-based; method in brief: as §3
Cavia porcellus [12] = species: Cavia porcellus; assay: In vitro effective concentration required to elicit half-maximal contractile response in guinea pig ileum.; remark: listed apart in the source

Ki [6]	Structure (SMILES)	Emax (Cavia porcellus [1])	Kd (Cavia porcellus [2])	Tremorolytic dose (Mus musculus [5])	other results
	CC(=O)N1CCCC1C#CCN1CCCC1 (stereo not drawn)	0	1.4 µM		Tremorolytic dose (Mus musculus [3]): 6.3 µM/kg; Ki [4]: 0.67 µM
204 µM	CN(C)CC#CC1CCC(=O)N1C (stereo not drawn)	0	496 µM	>200 µM/kg	
6.1 µM	CC(=O)N1CCCC1C#CC[N+](C)(C)C.[I-] (stereo not drawn)	0.8			EC50 (Cavia porcellus [7]): 7.5 µM
	CN1C(=O)CCC1C#CCN1CCCC1 (stereo not drawn)			78.3 µM/kg	Emax (Cavia porcellus [8]): 0; Kd (Cavia porcellus [9]): 45.3 µM; Ki [4]: 18.3 µM
145 µM	CN1C(=O)CCC1C#CC[N+](C)(C)C.[I-] (stereo not drawn)	<0.6			EC50 (Cavia porcellus [7]): > 500 µM
	CC(=O)N(C)C(C)C#CCN1CCCC1 (stereo not drawn)	0.83		0.6 µM/kg	
	CC(=O)N1CCCC1C#CCN(C)C (stereo not drawn)	0		119 µM/kg	Kd (Cavia porcellus [10]): 125 µM; Ki [11]: 25.4 µM
	CC(=O)N(C(C)=O)C(C)C#CCN1CCCC1 (stereo not drawn)	0	0.28 µM	3.2 µM/kg	
0.78 µM	CC(=O)N1C(=O)CCC1C#CCN1CCCC1 (stereo not drawn)	0	1.43 µM	3.5 µM/kg	
6.4 µM	CC(=O)N1C(=O)CCC1C#CC[N+](C)(C)C.[I-] (stereo not drawn)	0.78			EC50 (Cavia porcellus [7]): 13.4 µM
53.2 µM	CC(=O)N1C(=O)CCC1C#CCN(C)C (stereo not drawn)	0	95.6 µM	160 µM/kg	
	CN1[C@@H]2CC[C@H]1C[C@@H](OC(=O)C(CO)c1ccccc1)C2 (stereo partly drawn) [ATROPINE]				Kd (Cavia porcellus [9]): 0.0009 µM; Tremorolytic dose (Mus musculus [3]): 0.57 µM/kg
	C[N+](C)(C)CCOC(N)=O.[Cl-] [CARBACHOL]				Emax (Cavia porcellus [8]): 1; Kd (Cavia porcellus [9]): 15.3 µM; EC50 (Cavia porcellus [12]): 0.1 µM
